Source: ChEMBL document CHEMBL1125235, “Doxorubicin analogues incorporating chemically reactive substituents” (J Med Chem, 1991)

How the values were obtained:
KBM-3 cell line = experiment: Ability to inhibit growth of human myelogenous leukemic cell line KBM-3 was determined in an in vitro clonogenic assay.
L1210 = experiment: Ability to inhibit growth of L1210 leukemic cell lines was determined in an in vitro MTT assay.; format: functional, cell-based; settings: Mus musculus
How it was run: (§1)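 Murine leukemia cells in RPMI 1640 with 10% heat-inactivated FCS, 2-mercaptoethanol; exponentially growing at 10^6 cells/mL, exposed to varying drug concentrations (DMSO stock, final 0.5% DMSO; controls same) for 1 h at 37 °C, washed twice with ice-cold PBS, resuspended at 2 × 10^5/mL in drug-free medium, cultured 72 h. IC50 = concentration giving 50% growth inhibition versus untreated controls.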

MES-SA [1] = experiment: Ability to inhibit growth of doxorubicin-sensitive (MES-SA) uterine sarcoma cell line was determined in an in vitro MTT assay.; format: functional, cell-based; settings: Homo sapiens
How it was run: (§2)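 Uterine sarcoma cells in Waymouth's/McCoy's 5A with 15% FCS and insulin. MES-SA seeded at 4 × 10^3, MES-SA/DOX at 6 × 10^3 per well, attached 16–24 h, then given drug-containing medium (final DMSO 0.5%) for 72 h. MTT added for 3 h at 37 °C, formazan dissolved in DMSO, OD read at 570 nm. IC50 versus untreated controls.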

MES-SA [2] = experiment: Ability to inhibit growth of doxorubicin-resistant (MES-SA/DOX) uterine sarcoma cell line was determined in an in vitro MTT assay.; format: functional, cell-based; settings: Homo sapiens
How it was run: as §2

P388 = experiment: Ability to inhibit growth of P388 leukemic cell line was determined in an in vitro MTT assay.; format: functional, cell-based; settings: Mus musculus
How it was run: as §1

KBM-3/DOX cell line = experiment: Ability to inhibit growth of human myelogenous leukemic cell line KBM-3 variant namely KBM-3/DOX, was determined in an in vitro clonogenic assay.

| IC50 (KBM-3 cell line) [µM] | IC50 (L1210) [µM] | IC50 (P388) [µM] | IC50 (KBM-3/DOX cell line) [µM] | Structure (SMILES) | IC50 (MES-SA [1]) [µM] | IC50 (MES-SA [2]) [µM] |
| --- | --- | --- | --- | --- | --- | --- |
| 0.026 | 0.2 | 1.22 | 0.49 | COc1cccc2c1C(=O)c1c(O)c3c(c(O)c1C2=O)C[C@@](O)(C(=O)CO)C[C@@H]3O[C@H]1C[C@H](N)[C@H](O)[C@H](C)O1 [DOXORUBICIN] | 0.04 | 4.2 |
|  | 2.1 | 2.9 |  | COc1cccc2c1C(=O)c1c(O)c3c(c(O)c1C2=O)C[C@](O)(C(=O)CO)C[C@@H]3OC1CC(NC(=O)CCl)C(O)C(C)O1 (stereo partly specified) | 0.4 | 2.7 |
| 0.14 | 2.1 | 1.5 | 0.16 | COc1cccc2c1C(=O)c1c(O)c3c(c(O)c1C2=O)C[C@](O)(C(=O)CO)C[C@@H]3OC1CC(NC(=O)CBr)C(O)C(C)O1 (stereo partly specified) | 0.2 | 0.8 |

| Structure (SMILES) | IC50 (KBM-3 cell line) [µM] | IC50 (L1210) [µM] | IC50 (P388) [µM] | IC50 (KBM-3/DOX cell line) [µM] | IC50 (MES-SA [1]) [µM] | IC50 (MES-SA [2]) [µM] |
| --- | --- | --- | --- | --- | --- | --- |
| COc1cccc2c1C(=O)c1c(O)c3c(c(O)c1C2=O)C[C@](O)(C(=O)CO)C[C@@H]3OC1CC(NC(=O)N(CCCl)N=O)C(O)C(C)O1 (stereo partly specified) | 0.21 | 2.9 | 2.9 | 0.25 | 0.8 | 7.7 |
| COc1cccc2c1C(=O)c1c(O)c3c(c(O)c1C2=O)C[C@](O)(C(=O)CO)C[C@@H]3OC1CC(NC(=O)c2ccc(S(=O)(=O)F)cc2)C(O)C(C)O1 (stereo partly specified) |  | 6.9 | 7.7 |  | 3.8 | 6.9 |
